The text below walks through data of the array DNA melting data of Ke et al. (doi:10.1101/2024.01.08.574731).

Data set [1] in a line: folding enthalpy; higher = less favourable; fluorescence melt of hairpins on a sequencing array, two-state fit. To be noted: sodium 0.088 M. Put shortly:
(§1)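 Hairpins were imaged by Cy3 fluorescence on a sequenced MiSeq flow cell with annealed Cy3 and quencher oligos, in 50 mM Na-HEPES pH 8.0, 25 mM NaCl, in 2.5 °C steps up to 60 °C. Bootstrapped two-state fits of normalised signals gave melting temperature and folding enthalpy. Four replicates were combined by inverse variance, and fitted temperatures were raised by 9.35 °C to match UV melts.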

The nature of data set [2]: melting temperature; fluorescence melt of hairpins on a sequencing array, two-state fit, raised by 9.35 °C to match UV melts. To be noted: sodium 0.088 M. The method in brief:
as §1

Consider GGTCAGACGAAAGTCACC (((..(((....)))))), for which the folding enthalpy in data set [1] was -14.6 kcal/mol. Further, in data set [2], the Tm stood at 30.5 °C.
For GGTCAGCGAAAGCTTACC (((.(((....))).))), in that order: -31.8 kcal/mol and 48.9 °C.
For GGTCAGGGAAACTTGGCC ((.((.(....).)).)), the folding enthalpy in data set [1] is -26.1 kcal/mol. Moreover, in data set [2], the Tm is 38.2 °C.
For GGTCATCGAAAGATACC (((.(((....)))))), in that order: -24.2 kcal/mol and 38.4 °C.
For GGTCATGGAAACACGACC ((((.((....)).)))), in that order: -37.1 kcal/mol and 43 °C.
For GGTCATGGAAACATGGTC (..((((....))))..), in that order: -17.6 kcal/mol and 32.7 °C.
Regarding GGTCCAGAAATGGACC ((((((....)))))), the folding enthalpy in data set [1] was -46 kcal/mol. Further, the Tm in data set [2] stood at 64 °C.
Taken in the same sequence, the figures for GGTCCAGGAAACCGAACC (((.(.(....).).))) were -10 kcal/mol and 25.7 °C.
Taken in the same sequence, the figures for GGTCCCCGAAAGGGTACC (((.(((....))).))) were -24.1 kcal/mol and 53.3 °C.
Take GGTCCCGAAAGGGAAACC ((((((....)))..))): the folding enthalpy in data set [1] is -15.3 kcal/mol. Further, the Tm in data set [2] was determined as 43.2 °C.
For GGTCCCGAAAGGGATACC ((((((....)))..))), in that order: -12.9 kcal/mol and 41.4 °C.
For GGTCCCGAAAGGGCACC ((((((....))).))), in that order: -16.6 kcal/mol and 53.5 °C.
Taken in the same sequence, the figures for GGTCCGTCGAAAGACACC (((..(((....)))))) were -14.1 kcal/mol and 27.5 °C.
Regarding GGTCCTCGAAAGAGACC (((.(((....)))))), the folding enthalpy in data set [1] was -31.3 kcal/mol. Moreover, the Tm in data set [2] is 48.1 °C.
Taken in the same sequence, the figures for GGTCGAGAAATCGACC ((((((....)))))) were -40 kcal/mol and 66.2 °C.
Taken in the same sequence, the figures for GGTCGAGGAAACCCGACC (((((.(....).))))) were -49.6 kcal/mol and 54.1 °C.
Taken in the same sequence, the figures for GGTCGAGGAAACTCGGCC ((.((((....)))).)) were -53.9 kcal/mol and 59.5 °C.
Consider GGTCGCACGAAAGTGACC (((..(((....)))))), for which the folding enthalpy in data set [1] was -18.1 kcal/mol. Further, the Tm in data set [2] was 49.6 °C.
For GGTCGCGAAAGCGGTACC ((((((....)))..))), in that order: -14.5 kcal/mol and 46.5 °C.
With GGTCGCGGAAACGTGGCC ((.(.((....)).).)), the folding enthalpy in data set [1] is -48.9 kcal/mol. For the same sequence, the Tm in data set [2] amounted to 53.5 °C.
Turning to GGTCGGAAACGACC (((((....))))), in data set [1], the folding enthalpy was -32.3 kcal/mol. Moreover, the Tm in data set [2] worked out at 68 °C.
For GGTCGGGGAAACCTGACC ((((.((....)).)))), in that order: -37.5 kcal/mol and 57.2 °C.
Consider GGTCGTGGAAACACGATC (.(((((....))))).), for which the folding enthalpy in data set [1] is -38 kcal/mol. Further, in data set [2], the Tm is 54 °C.
For GGTCGTGGAAACGTGACC ((((..(....)..)))), in that order: -20.4 kcal/mol and 46.5 °C.
Taken in the same sequence, the figures for GGTCTAACGAAAGTTACC (((..(((....)))))) were -10.2 kcal/mol and 25.5 °C.
For GGTCTACCGAAAGGTACC (((..(((....)))))), in that order: -11 kcal/mol and 29.1 °C.
On to GGTCTACGAAAGTAACC (((.(((....)))))), for which, in data set [1], the folding enthalpy was -24 kcal/mol. Also, the Tm in data set [2] turned out to be 34.3 °C.
With GGTCTAGGAAACTAGATC (.(((((....))))).), the folding enthalpy in data set [1] is -29.8 kcal/mol. In addition, the Tm in data set [2] is 40.3 °C.
For GGTCTAGGAAACTAGGCC ((.((((....)))).)), in that order: -46.1 kcal/mol and 51.1 °C.
In the case of GGTCTAGGAAACTGGACC ((((.((....)).)))), the folding enthalpy in data set [1] was -41.6 kcal/mol. Moreover, the Tm in data set [2] stood at 51 °C.
For GGTCTATCGAAAGATACC (((..(((....)))))), in that order: -10.3 kcal/mol and 25.8 °C.
For GGTCTCCGAAAGGAAACC (((.(((....))).))), in that order: -29.2 kcal/mol and 45.5 °C.
Taken in the same sequence, the figures for GGTCTCCGAAAGGAACC (((.(((....)))))) were -22.4 kcal/mol and 45.2 °C.
For GGTCTCGAAAGAGATACC ((((((....)))..))), the folding enthalpy in data set [1] is -15.2 kcal/mol. In addition, in data set [2], the Tm was found to be 38.7 °C.
Taken in the same sequence, the figures for GGTCTCGAAAGAGGTACC ((((((....)))..))) were -19.9 kcal/mol and 35 °C.
As to GGTCTCGAAAGAGTCACC ((((((....)))..))), the folding enthalpy in data set [1] is -14.6 kcal/mol. Further, the Tm in data set [2] amounted to 31.3 °C.
Turning to GGTCTCGGAAACGAGGCC ((.((((....)))).)), the folding enthalpy in data set [1] was -39.3 kcal/mol. The Tm in data set [2] amounted to 62.2 °C.
GGTCTCTCGAAAGAGACC (((..(((....)))))): in data set [1], the folding enthalpy was -35.3 kcal/mol. In addition, the Tm in data set [2] is 60.5 °C.
For GGTCTGCGAAAGCAACC (((.(((....)))))), in that order: -18.8 kcal/mol and 44.6 °C.
Taken in the same sequence, the figures for GGTCTGCGAAAGCACACC (((.(((....))).))) were -20.9 kcal/mol and 42.1 °C.
For GGTCTGCGAAAGCATACC (((.(((....))).))), in that order: -22.1 kcal/mol and 49.4 °C.
Take GGTCTTCGAAAGAAAACC (((.(((....))).))): the folding enthalpy in data set [1] was -25.7 kcal/mol. In addition, in data set [2], the Tm stood at 35.2 °C.
GGTCTTGCGAAAGCAACC (((..(((....)))))): the folding enthalpy in data set [1] is -8.24 kcal/mol. The Tm in data set [2] was found to be 28.8 °C.
For GGTCTTGGAAACAAGACC (((((((....))))))), in that order: -45.2 kcal/mol and 64.2 °C.
With GGTCTTGGAAACGAGACC (((((.(....).))))), the folding enthalpy in data set [1] was -37.6 kcal/mol. Further, the Tm in data set [2] came out at 51.9 °C.
Taken in the same sequence, the figures for GGTGAAGGAAACTTCACC (((((((....))))))) were -42.6 kcal/mol and 63 °C.
Taken in the same sequence, the figures for GGTGAATCGAAAGATACC (((..(((....)))))) were -16.8 kcal/mol and 29.8 °C.
For GGTGACCCGAAAGGGACC (((..(((....)))))), in that order: -14.5 kcal/mol and 38.1 °C.
GGTGACCGAAAGGTGACC (((.(((....))).))): the folding enthalpy in data set [1] was -42.5 kcal/mol. Moreover, the Tm in data set [2] is 54.4 °C.
Regarding GGTGACGAAAGTCAACC ((((((....))).))), the folding enthalpy in data set [1] is -19.6 kcal/mol. In data set [2], the Tm came to 56.1 °C.
Taken in the same sequence, the figures for GGTGACGAAAGTCGTACC ((((((....)))..))) were -15.6 kcal/mol and 46.2 °C.
For the sequence GGTGACGAAAGTCTCACC ((((((....)))..))), the folding enthalpy in data set [1] is -15.1 kcal/mol. Further, the Tm in data set [2] is 40.9 °C.
In the case of GGTGACGAAAGTCTTACC ((((((....)))..))), the folding enthalpy in data set [1] is -15 kcal/mol. Moreover, in data set [2], the Tm was determined as 35.8 °C.
GGTGACGGAAACGCCACC ((((.((....)).)))): the folding enthalpy in data set [1] was -48 kcal/mol. The Tm in data set [2] is 54.3 °C.
Taken in the same sequence, the figures for GGTGACGGAAACGTTACC (((.(((....))).))) were -38.5 kcal/mol and 53 °C.
For GGTGAGGGAAACCTCATC (.(((((....))))).), in that order: -25.1 kcal/mol and 48.5 °C.
Taken in the same sequence, the figures for GGTGAGGGAAACCTCGCC ((.((((....)))).)) were -36.5 kcal/mol and 58.1 °C.
Regarding GGTGATGCGAAAGCAACC (((..(((....)))))), in data set [1], the folding enthalpy was -13.7 kcal/mol. Also, the Tm in data set [2] stood at 36.9 °C.
Taken in the same sequence, the figures for GGTGATGGAAACATTGCC ((..(((....)))..)) were -32.5 kcal/mol and 38.3 °C.
For the sequence GGTGCAGGAAACCGCACC (((((.(....).))))), the folding enthalpy in data set [1] is -45.1 kcal/mol. In data set [2], the Tm turned out to be 57 °C.
For GGTGCAGGAAACTGCGTC (..((((....))))..), in that order: -10.3 kcal/mol and 35.6 °C.
For GGTGCCCGAAAGGGAACC (((.(((....))).))), in that order: -35.8 kcal/mol and 65.1 °C.
For GGTGCCGAAAGGCCACC ((((((....))).))), in that order: -18.2 kcal/mol and 60.4 °C.
Consider GGTGCCGAAAGGCCGACC ((((((....)))..))), for which the folding enthalpy in data set [1] is -14.1 kcal/mol. The Tm in data set [2] amounted to 41.9 °C.
Taken in the same sequence, the figures for GGTGCCGAAAGGCGACC ((((((....))).))) were -16.8 kcal/mol and 61 °C.
For GGTGCCGAAAGGCTGACC ((((((....)))..))), in that order: -13.9 kcal/mol and 46.8 °C.
For GGTGCCGGAAACGACACC ((((.((....)).)))), in that order: -44.9 kcal/mol and 54.6 °C.
Consider GGTGCCGGAAACGGCGTC (..((((....))))..), for which the folding enthalpy in data set [1] was -9.71 kcal/mol. In addition, in data set [2], the Tm is 42.2 °C.
For GGTGCGGGAAACCACACC ((((.((....)).)))), in that order: -54.3 kcal/mol and 51.1 °C.
As to GGTGCGGGAAACTGCACC (((((.(....).))))), the folding enthalpy in data set [1] was -40.6 kcal/mol. For the same sequence, the Tm in data set [2] worked out at 63.1 °C.
Taken in the same sequence, the figures for GGTGCTCGAAAGAGAACC (((.(((....))).))) were -48.3 kcal/mol and 54.1 °C.
Taken in the same sequence, the figures for GGTGCTCGAAAGAGACC (((.(((....)))))) were -19.4 kcal/mol and 46.5 °C.
Taken in the same sequence, the figures for GGTGCTGGAAACAGTGCC ((..(((....)))..)) were -37.8 kcal/mol and 50.1 °C.
